Our source for the IC50, Reduction and NS values is ChEMBL document CHEMBL1134325, “Diaminoindanes as microsomal triglyceride transfer protein inhibitors” (J Med Chem, 2001).

In experiment [1] the target is T1, Microsomal triglyceride transfer protein large subunit (Homo sapiens, UniProt P55157).
T1 sequence (P55157 whole entry): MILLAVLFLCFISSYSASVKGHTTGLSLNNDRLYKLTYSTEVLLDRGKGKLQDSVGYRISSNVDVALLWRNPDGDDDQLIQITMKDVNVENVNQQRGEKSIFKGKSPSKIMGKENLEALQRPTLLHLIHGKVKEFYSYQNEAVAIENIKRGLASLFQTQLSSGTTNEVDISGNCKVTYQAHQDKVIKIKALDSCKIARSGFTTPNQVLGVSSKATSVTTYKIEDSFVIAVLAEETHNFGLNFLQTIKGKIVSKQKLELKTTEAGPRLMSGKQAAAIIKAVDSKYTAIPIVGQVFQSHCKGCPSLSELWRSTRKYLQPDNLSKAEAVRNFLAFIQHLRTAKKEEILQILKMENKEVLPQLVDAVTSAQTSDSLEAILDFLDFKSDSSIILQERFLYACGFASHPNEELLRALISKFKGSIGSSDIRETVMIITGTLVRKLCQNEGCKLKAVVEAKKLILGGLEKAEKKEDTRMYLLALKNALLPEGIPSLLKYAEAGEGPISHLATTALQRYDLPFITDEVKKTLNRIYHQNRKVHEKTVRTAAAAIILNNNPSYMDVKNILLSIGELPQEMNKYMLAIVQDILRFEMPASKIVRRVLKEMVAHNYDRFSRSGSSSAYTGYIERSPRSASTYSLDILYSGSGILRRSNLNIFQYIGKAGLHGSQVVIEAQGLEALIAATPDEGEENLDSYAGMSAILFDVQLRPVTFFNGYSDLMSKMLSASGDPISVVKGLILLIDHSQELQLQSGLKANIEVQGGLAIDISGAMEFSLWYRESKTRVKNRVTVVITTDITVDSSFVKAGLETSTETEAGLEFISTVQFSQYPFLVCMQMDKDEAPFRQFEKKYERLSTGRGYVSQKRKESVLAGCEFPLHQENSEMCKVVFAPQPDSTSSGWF
Briefly: In vitro inhibitory activity against MTP using MTP transfer assay.

In experiment [2] the test system is Rattus norvegicus. Briefly: Inhibition of total cholesterol in normolipidemic rats after 6 hr of 50 mg/kg oral dosing. In kind it is functional. The gist of the method:
(§1)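 Overnight-fasted normolipidemic rats received a single oral dose in cornstarch vehicle. Blood was drawn at 2, 6 and 24 h post-dose and assayed for triglycerides and total cholesterol, with free access to food after the 6 h sample. Value is mean percent inhibition versus a separate vehicle-treated group, unpaired t test p < 0.05, NS = no significant change, N = 6.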

Experiment [3] relates to Rattus norvegicus. Briefly: Inhibition of plasma triglycerides in normolipidemic rats after 6 hr of 50 mg/kg oral dosing. It is filed as functional. The gist of the method: as §1
The subject of experiment [4] is Rattus norvegicus. Nature of the experiment: Inhibition of plasma triglycerides in normolipidemic rats after 2 hr of 50 mg/kg oral dosing. In kind it is functional. The gist of the method: as §1
Experiment [5] has as its system Rattus norvegicus. Briefly: Inhibition of total cholesterol in normolipidemic rats after 2 hr of 50 mg/kg oral dosing. It is filed as functional. The gist of the method: as §1
Experiment [6] has as its system Rattus norvegicus. Nature of the experiment: Inhibition of total cholesterol in normolipidemic rats after 24 hr of 50 mg/kg oral dosing; no significant change. Also on record: dose 50 mg/kg. It is filed as functional, organism-based. The gist of the method: as §1
The test system of experiment [7] is Rattus norvegicus. Nature of the experiment: Inhibition of plasma triglycerides in normolipidemic rats after 24 h of 50 mg/kg oral dosing; no significant change. It is filed as functional, organism-based. Also on record: dose 50 mg/kg. In short, it runs like this:
as §1

Experiment [8] relates to Rattus norvegicus. Nature of the experiment: Inhibition of plasma triglycerides in normolipidemic rats after 6 h of […] mg/kg oral dosing; no significant change. Also on record: dose 50 mg/kg. In kind it is functional, organism-based.
The subject of experiment [9] is Rattus norvegicus. Briefly: Inhibition of total cholesterol in normolipidemic rats after 24 hr of 50 mg/kg oral dosing. It is filed as functional. The gist of the method:
as §1

Experiment [10] relates to Rattus norvegicus. Briefly: Inhibition of total cholesterol in normolipidemic rats after 6 h of […] mg/kg oral dosing; no significant change. In kind it is functional, organism-based. Also on record: dose 50 mg/kg.

pIC50: −log10 of the molar value.

As to `Cc1cccc(C(=O)Nc2ccc3c(c2)CC(NS(=O)(=O)c2ccccc2)C3)c1-c1ccc(F)cc1` (stereo unspecified), in experiment [1], the negative logarithm of the IC50 (pIC50) (commonly the negative decadic logarithm of the IC50, by convention in mol/L) is 6.62.
In experiment [1], `Cc1cccc(C(=O)Nc2ccc3c(c2)CC(CNS(C)(=O)=O)C3)c1-c1ccc(C(F)(F)F)cc1` (stereo unspecified) showed a pIC50 of 6.82.
Regarding `Cc1cccc(C(=O)Nc2ccc3c(c2)CC(NS(=O)(=O)c2ccccc2)C3)c1-c1ccc(Cl)cc1` (stereo unspecified), in [1], the negative-log IC50 (pIC50) was 7.00.
With `COC(=O)N[C@H]1Cc2ccc(NC(=O)c3ccccc3-c3ccc(C(F)(F)F)cc3)cc2C1`, the pIC50 in [1] is 7.17. In addition, the Reduction with Rattus norvegicus [2] came out at 39%; in the experiment on Rattus norvegicus [3], 74%; in the experiment on Rattus norvegicus [4], 69%; in the experiment with Rattus norvegicus [5], 20%. For the same compound, the NS result in the experiment with Rattus norvegicus [6] and with Rattus norvegicus [7] was “no significant change” throughout.
Turning to `CS(=O)(=O)NC1Cc2ccc(NC(=O)c3ccccc3-c3ccc(C(F)(F)F)cc3)cc2C1` (stereo unspecified), the pIC50 in experiment [1] is 6.92.
In experiment [1], `Cc1cc(C)c(-c2ccc(C(F)(F)F)cc2)c(C(=O)Nc2ccc3c(c2)C[C@@H](NS(=O)(=O)c2cccs2)C3)c1` gave a pIC50 of 6.74. Besides, the Reduction turned out to be 46% in the experiment on Rattus norvegicus [2], 68% with Rattus norvegicus [3], 79% in the experiment on Rattus norvegicus [4] and 33% with Rattus norvegicus [5]. The NS entry with Rattus norvegicus [6] and with Rattus norvegicus [7] was “no significant change” in each case.
`Cc1cccc(C(=O)Nc2ccc3c(c2)CC(NS(=O)(=O)c2cccs2)C3)c1-c1ccc(F)cc1` (stereo unspecified): in experiment [1], the pIC50 is 7.30.
In [1], `Cc1cccc(C(=O)Nc2ccc3c(c2)CC(CNS(=O)(=O)c2cccs2)C3)c1-c1ccc(C(F)(F)F)cc1` (stereo unspecified) had a pIC50 of 7.85.
`COC(=O)NC1CCc2ccc(NC(=O)c3cccc(C)c3-c3ccc(C(F)(F)F)cc3)cc2CC1` (stereo unspecified): the negative logarithm of the IC50 (pIC50) in experiment [1] is 7.70. For the same compound, the Reduction in the experiment with Rattus norvegicus [2] turned out to be 20%; in the experiment on Rattus norvegicus [4], 39%; in the experiment with Rattus norvegicus [5] it was 20%. The NS entry in the experiment on Rattus norvegicus [8], in the experiment with Rattus norvegicus [6] and with Rattus norvegicus [7] was “no significant change” in each case.
For `Cc1cccc(C(=O)Nc2ccc3c(c2)CCC(NS(C)(=O)=O)CC3)c1-c1ccc(C(F)(F)F)cc1` (stereo unspecified), in experiment [1], the pIC50 was 7.10. Besides, the Reduction in the experiment with Rattus norvegicus [9] was 17%; in the experiment on Rattus norvegicus [2], 41%; in the experiment with Rattus norvegicus [3], 53%; in the experiment on Rattus norvegicus [4], 81%; with Rattus norvegicus [5], 29%. For the same compound, the NS entry in the experiment with Rattus norvegicus [7] is “no significant change”.
In experiment [1], `Cc1cccc(C(=O)Nc2ccc3c(c2)C[C@H](NS(C)(=O)=O)C3)c1-c1ccc(C(F)(F)F)cc1` gave a pIC50 of 7.47. The Reduction with Rattus norvegicus [2] was 42%; in the experiment with Rattus norvegicus [3], 68%; with Rattus norvegicus [4], 74%; in the experiment on Rattus norvegicus [5], 27%. The NS entry in the experiment with Rattus norvegicus [6] and in the experiment on Rattus norvegicus [7] was “no significant change” in each case.
As for `COC(=O)N[C@H]1Cc2ccc(NC(=O)c3cc(C(F)(F)F)ccc3-c3ccc(C(F)(F)F)cc3)cc2C1`, the pIC50 in [1] was 6.39.
`Cc1ccc(-c2c(C)cccc2C(=O)Nc2ccc3c(c2)CC(NS(=O)(=O)c2ccccc2)C3)cc1` (stereo unspecified) showed a pIC50 in [1] of 7.03.
The same measure, in the same setting: then `Cc1cccc(C(=O)Nc2ccc3c(c2)CC(NS(C)(=O)=O)C3)c1-c1ccc(Cl)cc1` (stereo unspecified), with 7.00; and `COC(=O)N[C@H]1Cc2ccc(NC(=O)c3cccc(C(F)(F)F)c3-c3ccc(C(F)(F)F)cc3)cc2C1`, with 7.30.
As to `Cc1cccc(C(=O)Nc2ccc3c(c2)CC(NS(=O)(=O)c2cccs2)C3)c1-c1ccc(Cl)cc1` (stereo unspecified), the pIC50 in experiment [1] is 6.92.
The same measure, in the same setting: then `Cc1cccc(C(=O)Nc2ccc3c(c2)CC(NS(=O)(=O)c2ccccc2)C3)c1-c1ccc(C#N)cc1` (stereo unspecified), with 6.92.
Turning to `COC(=O)N[C@@H]1Cc2ccc(NC(=O)c3ccccc3-c3ccc(C(F)(F)F)cc3)cc2C1`, the pIC50 in [1] is 6.96.
With `COC(=O)N1CCN([C@@H]2Cc3ccc(NC(=O)c4cccc(C)c4-c4ccc(C(F)(F)F)cc4)cc3C2)CC1`, the pIC50 in experiment [1] was 6.00. Besides, the Reduction with Rattus norvegicus [2] is listed as 20%; with Rattus norvegicus [4] it was 58%; in the experiment on Rattus norvegicus [5] it was 23%. The NS result with Rattus norvegicus [8], in the experiment with Rattus norvegicus [6] and in the experiment on Rattus norvegicus [7] was “no significant change” throughout.
In turn, `Cc1cccc(C(=O)Nc2ccc3c(c2)CC(NS(C)(=O)=O)C3)c1-c1ccc(F)cc1` (stereo unspecified) showed a pIC50 in experiment [1] of 6.77.
On to `COC(=O)N[C@H]1Cc2ccc(NC(=O)c3cc(C)cc(C)c3-c3ccc(C(F)(F)F)cc3)cc2C1`, for which the pIC50 in [1] was 7.15.
Turning to `Cc1cccc(C(=O)Nc2ccc3c(c2)CC(CNS(C)(=O)=O)C3)c1-c1ccc(Cl)cc1` (stereo unspecified), the pIC50 in experiment [1] is 6.30.
In experiment [1], `O=C(Nc1ccc2c(c1)CC(NCc1ccccc1)C2)c1ccccc1-c1ccc(C(F)(F)F)cc1` (stereo unspecified) had a negative logarithm of the IC50 (pIC50) of 5.32.
With `COc1cccc(C(=O)Nc2ccc3c(c2)CC(NS(=O)(=O)c2ccccc2)C3)c1-c1ccc(Cl)cc1` (stereo unspecified), the pIC50 in [1] was 6.96.
In turn, `O=C(Nc1ccc2c(c1)CC(NS(=O)(=O)c1ccccc1)C2)c1ccccc1-c1ccc(C(F)(F)F)cc1` (stereo unspecified) showed a pIC50 in experiment [1] of 6.98. In addition, the Reduction in the experiment with Rattus norvegicus [3] is 30%; in the experiment on Rattus norvegicus [4], 57%; in the experiment on Rattus norvegicus [5] it was 21%. The NS result in the experiment on Rattus norvegicus [6], in the experiment on Rattus norvegicus [7] and in the experiment on Rattus norvegicus [10] was “no significant change” in each case.
`CN(C)C(=O)NC1Cc2ccc(NC(=O)c3ccccc3-c3ccc(C(F)(F)F)cc3)cc2C1` (stereo unspecified) gave a pIC50 in experiment [1] of 7.10.
As to `Cc1cccc(C(=O)Nc2ccc3c(c2)CCC(NS(C)(=O)=O)CC3)c1-c1ccc(Cl)cc1` (stereo unspecified), in [1], the pIC50 was 7.05.
Still for that read-out and setting: then `Cc1cccc(C(=O)Nc2ccc3c(c2)CCC(NS(=O)(=O)c2cccs2)CC3)c1-c1ccc(C(F)(F)F)cc1` (stereo unspecified), with 6.85.
The same measure, in the same setting: then `O=C(Nc1ccc2c(c1)CC(NS(=O)(=O)c1ccccc1)C2)c1ccccc1-c1ccccc1` (stereo unspecified), with 6.15; and `COc1cccc(C(=O)Nc2ccc3c(c2)CC(NS(C)(=O)=O)C3)c1-c1ccc(Cl)cc1` (stereo unspecified), with 7.15; and `COC(=O)N[C@@H]1Cc2ccc(NC(=O)c3cc(C)cc(C)c3-c3ccc(C(F)(F)F)cc3)cc2C1`, with 7.05.
Consider `COC(=O)NC1CCc2ccc(NC(=O)c3cccc(C)c3-c3ccc(Cl)cc3)cc2CC1` (stereo unspecified), for which the pIC50 in experiment [1] was 7.10.
Same read-out and setting: then `COC(=O)NCC1Cc2ccc(NC(=O)c3cccc(C)c3-c3ccc(Cl)cc3)cc2C1` (stereo unspecified), with 7.00.
For `Cc1cccc(C(=O)Nc2ccc3c(c2)C[C@@H](NS(C)(=O)=O)C3)c1-c1ccc(C(F)(F)F)cc1`, the pIC50 in [1] is 6.69. Moreover, the Reduction in the experiment with Rattus norvegicus [2] is reported as 15%; in the experiment with Rattus norvegicus [3] it was 33%; in the experiment on Rattus norvegicus [4], 33%; in the experiment on Rattus norvegicus [5] it was 12%. The NS result in the experiment on Rattus norvegicus [6] and in the experiment with Rattus norvegicus [7] was “no significant change” each time.
`CC(=O)NC1Cc2ccc(NC(=O)c3ccccc3-c3ccc(C(F)(F)F)cc3)cc2C1` (stereo unspecified) gave a pIC50 in [1] of 7.10.
On the same count and under the same terms, then `O=C(NC1Cc2ccc(NC(=O)c3ccccc3-c3ccc(C(F)(F)F)cc3)cc2C1)c1ccccc1` (stereo unspecified), with below 6.00.
In experiment [1], `COC(=O)NCC1Cc2ccc(NC(=O)c3cc(C)cc(C)c3-c3ccc(C(F)(F)F)cc3)cc2C1` (stereo unspecified) had a pIC50 of 7.40.
Same read-out and setting: then `COC(=O)NC1Cc2ccc(NC(=O)c3cc(C)cc(C)c3-c3ccc(Cl)cc3)cc2C1` (stereo unspecified), with 6.92.
